# Tested on: MS2 coat protein
# Test: apparent Kd, MS2 coat protein; higher = weaker binding; RNA-MaP array; FMN 200 µM where present
# Summary of the method: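 On Illumina sequencing-chip clusters, designs were transcribed by stalled E. coli RNA polymerase and titrated with SNAP-549-labelled MS2 coat protein (0.7 or 1.5 nM, doubling to 3 µM), without and then with constant ligand, in 100 mM Tris-HCl pH 7.5, 80 mM KCl, 4 mM MgCl2, BSA, DTT, yeast tRNA and Tween-20. Apparent Kd is the median of filtered per-cluster curve fits to green signal normalised to red-channel RNA signal and control-cluster median Fmax.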
# [1] = designed as: ON switch for flavin mononucleotide, no ligand
# [2] = ligand present: flavin mononucleotide, designed as: ON switch for flavin mononucleotide
# [3] = designed as: OFF switch for flavin mononucleotide, no ligand
# [4] = ligand present: flavin mononucleotide, designed as: OFF switch for flavin mononucleotide
sequence,measurement,setting,value
UUUGCAUUCCGAGGAUAUUCAUUUAAUGACUUCACAUGAGGAUCACCCAUGUGGCGCUUGCGCCGGGAGAAGGCGGUUUGCUUU,apparent Kd,[1],25.6 nM
same,apparent Kd,[2],24.1 nM
AAUUGAAACGUAGGAUAUCGCUAUAAAUUAACACGAGAAGGACGUACAUGAGGAUCACCCAUGUUAAAUGGUGUAGUUUAGUUG,apparent Kd,[3],32.8 nM
same,apparent Kd,[4],95.5 nM
UGAUAGGACAGAGGAUAUACGGAUAGGAUCUACUAUCUUCUUCAAAUAACAUGAGGAUCACCCAUGUAGAAGGCUGUCCUAUCU,apparent Kd,[3],15 nM
same,apparent Kd,[4],33 nM
UGGUACAUCGCAGGAUAUCAUGUAGAUACAUGAGGAUCACCCAUGUCGAUGGAGACAUCGGAGAUUGAGAAGGGCGAUGUACCU,apparent Kd,[1],907 nM
same,apparent Kd,[2],41.1 nM
AAUAUAGAGCUGGAAAUAAACUCAACAUGAGGAUCACCCAUGUAGGAUAUCAGCACGAUAAGUGCUGAGAAGGACAUCCAGCUC,apparent Kd,[3],16.7 nM
same,apparent Kd,[4],17.1 nM
UGUGCGUAUGUGAGGAUAUGCUGGUCCUUGGAUCGGCAGAAGGCACAUGAGGAUCACCCAUGUGGUGUCGUACA,apparent Kd,[3],493 nM
same,apparent Kd,[4],19.2 nM
UCAUCGGCAGGAUAUACGAAAGGAGAACUUCUGCGCAAGAUACAUGAGGAUCACCCAUGUAGAAGGGUCGUAUG,apparent Kd,[3],27.8 nM
same,apparent Kd,[4],88.7 nM
ACACGGUAUGUAGGAUAUGCAUAGCAUUGCUAUGCAGAAGGACAUGAGGAUCACCCAUGUAUGUAUUCCAUACUAAUCCCGUGC,apparent Kd,[3],6.03 nM
same,apparent Kd,[4],6 nM
ACAAAUGGAGGAUAUACAUGAGGAUCACCCAUGUUUAUCCUACAUAUGUGAUCCUCAUGUAGAAGGCCAUUUGA,apparent Kd,[3],11.4 nM
same,apparent Kd,[4],10.8 nM
UUAUUUAUGCAAGGAUAUCAAUUAUAUUGACGUCCUACAUGAGGAUCACCCAUGUUUAGUUUUUUUGAGAAGGUGCAUUGUCUG,apparent Kd,[1],64.8 nM
same,apparent Kd,[2],59.7 nM
UUUUAACAUGAGGAUCACCCAUGUGAGGAUAUCGAAAUUUAUAUUUAUAUUAAUAUUACGAGAAGGCACAUUUU,apparent Kd,[3],85.5 nM
same,apparent Kd,[4],118 nM
CUGUGUUGCGGGCAGGAUAUGUAUUGGAAUACAUGAGGAUCACCCAUGUGCGGGUGUUUCACCCGACAGAAGGGCCAAUCGCGAC,apparent Kd,[1],363 nM
same,apparent Kd,[2],34.9 nM
ACAAUAAACUAGAAGGUGGUGAUACAUGAGGAUCACCCAUGUAUAGUACUGAGGAUAUGGAUGAUUGAAGUGAAUAUCGUAGCA,apparent Kd,[1],111 nM
same,apparent Kd,[2],86 nM
UUGGACGUCGUAGGAUAUGUAGGAUAUUCCUACAUGAGGAUCACCCAUGUUGACAUGGAAGAAGCACAGAAGGACGAUGUCCAU,apparent Kd,[1],150 nM
same,apparent Kd,[2],6.6 nM
ACUGACAUGAGGAUCACCCAUGUCUUGGAUAGGCCAAAUUCACAGGAUAUGCAUGAGGACAGCGUGCAGAAGGGUGAUGCAAUG,apparent Kd,[1],54.6 nM
same,apparent Kd,[2],25.5 nM
AAUUAUUUUUGAGGAUAUGGUGGUGAAACACCACCAGAAGGCGAAAUAAACAUGAGGAUCACCCAUGUGAGCCUGAUGCUUAUG,apparent Kd,[3],21.1 nM
same,apparent Kd,[4],55.8 nM
GGAGGACAUGAGGAUCACCCAUGUGGAUGAUCGCUAGGAUAUGCGUGCAGGAAGAGUGGUGCAGAAGGAGUGGGAU,apparent Kd,[1],451 nM
same,apparent Kd,[2],288 nM
UGAUCGAGAGAUCUUAGAUUCUGGUAGGAUAUACAUUAUGAAAAUUUUACAUGAGGAUCACCCAUGUAGAAGGACUAGAGUCUA,apparent Kd,[3],5.44 nM
same,apparent Kd,[4],6.33 nM
GAAGCACGCACAGGAUAUCCGGCGGCGCUCGUCGGAGAAGGGUGACAUGAGGAUCACCCAUGUACGUGCAACUCAGUUUGAGAG,apparent Kd,[1],21.5 nM
same,apparent Kd,[2],13.9 nM
UUUUAACAUGAGGAUCACCCAUGUGAGGAUAUCGAAAUUUAUAUUAAUAUUAUUUAAUCGAGAAGGCACAUUUU,apparent Kd,[3],110 nM
same,apparent Kd,[4],118 nM
AUAAAGUCAGGAUAUGUAAGAAUAACGAAAGUUAUAAAGAAACAGAAGGGACAUGAGGAUCACCCAUGUAAAAU,apparent Kd,[3],29.6 nM
same,apparent Kd,[4],30.5 nM
GUAGAGUAGUGAGGAUAUACGAGAUCGAUAGAUCGGCGAUCCAUUUAUACAUGAGGAUCACCCAUGUAGAAGGCACUUCUCUAC,apparent Kd,[3],6.26 nM
same,apparent Kd,[4],62.8 nM
CUAUUGGUAACAGGAUAUAUGAGUCCUACAUGAGGAUCACCCAUGUAGGUGGUCAAACGUGAUUAGUAGAAGGGUUACCAAUAG,apparent Kd,[1],12.2 nM
same,apparent Kd,[2],6.18 nM

# Source: the EternaBench riboswitch data
